Broadly, the Ki is a measure of affinity in units of concentration, obtained from inhibition or displacement. For orientation: Km means the substrate concentration at which the rate is half of its maximum.

Read-outs that look alike come from different tables or passages of the source.

These results are taken from publication PMC2175342 (Nucleic Acids Research, 2007).

Assay [1] deals with T1, HeLa cell telomerase (Homo sapiens, UniProt O14746). The conditions noted are these: cited from earlier work.
T1 sequence (O14746 whole entry): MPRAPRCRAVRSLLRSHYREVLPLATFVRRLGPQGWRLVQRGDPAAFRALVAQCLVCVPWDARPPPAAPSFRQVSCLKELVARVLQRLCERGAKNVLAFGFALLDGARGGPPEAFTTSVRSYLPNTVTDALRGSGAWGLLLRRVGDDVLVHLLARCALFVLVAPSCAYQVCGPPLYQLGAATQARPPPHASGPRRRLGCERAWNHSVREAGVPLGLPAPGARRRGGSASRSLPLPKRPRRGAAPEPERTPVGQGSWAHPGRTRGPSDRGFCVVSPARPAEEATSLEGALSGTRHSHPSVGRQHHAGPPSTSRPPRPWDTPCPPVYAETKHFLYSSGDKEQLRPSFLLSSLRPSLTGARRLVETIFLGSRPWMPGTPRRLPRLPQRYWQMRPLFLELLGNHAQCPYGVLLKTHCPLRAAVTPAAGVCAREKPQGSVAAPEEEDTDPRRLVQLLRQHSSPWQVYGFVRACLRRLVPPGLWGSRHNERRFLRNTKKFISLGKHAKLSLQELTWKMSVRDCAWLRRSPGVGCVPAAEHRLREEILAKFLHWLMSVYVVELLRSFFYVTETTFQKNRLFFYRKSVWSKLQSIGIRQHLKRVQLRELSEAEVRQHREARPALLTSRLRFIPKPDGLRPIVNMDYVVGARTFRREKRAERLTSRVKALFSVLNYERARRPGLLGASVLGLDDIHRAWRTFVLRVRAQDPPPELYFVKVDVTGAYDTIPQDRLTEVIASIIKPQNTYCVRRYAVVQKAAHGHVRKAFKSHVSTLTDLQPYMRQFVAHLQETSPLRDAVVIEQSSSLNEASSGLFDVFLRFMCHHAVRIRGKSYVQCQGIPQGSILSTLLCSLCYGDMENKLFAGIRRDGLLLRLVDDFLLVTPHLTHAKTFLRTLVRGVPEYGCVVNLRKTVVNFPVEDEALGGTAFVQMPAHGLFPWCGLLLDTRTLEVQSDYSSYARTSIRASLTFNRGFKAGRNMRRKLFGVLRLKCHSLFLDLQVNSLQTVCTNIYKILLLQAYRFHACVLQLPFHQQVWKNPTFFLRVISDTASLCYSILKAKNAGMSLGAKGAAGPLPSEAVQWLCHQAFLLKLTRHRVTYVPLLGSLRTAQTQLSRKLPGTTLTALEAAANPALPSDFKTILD
T1 sequence (O60832 whole entry partner): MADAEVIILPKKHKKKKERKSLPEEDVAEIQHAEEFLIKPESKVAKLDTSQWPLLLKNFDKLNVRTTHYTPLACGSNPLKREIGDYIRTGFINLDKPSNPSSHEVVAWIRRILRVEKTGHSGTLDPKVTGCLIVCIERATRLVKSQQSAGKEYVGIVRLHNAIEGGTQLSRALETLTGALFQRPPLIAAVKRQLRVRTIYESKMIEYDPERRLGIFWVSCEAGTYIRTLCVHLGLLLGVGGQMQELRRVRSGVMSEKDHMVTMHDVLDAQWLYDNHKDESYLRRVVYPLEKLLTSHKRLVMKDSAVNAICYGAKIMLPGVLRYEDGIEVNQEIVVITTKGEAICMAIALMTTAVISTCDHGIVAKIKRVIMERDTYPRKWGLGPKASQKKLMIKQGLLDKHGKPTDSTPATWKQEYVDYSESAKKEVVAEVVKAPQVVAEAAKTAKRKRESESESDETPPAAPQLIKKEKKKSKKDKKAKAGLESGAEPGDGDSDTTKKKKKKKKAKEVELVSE
T1 sequence (Q9NX24 whole entry partner): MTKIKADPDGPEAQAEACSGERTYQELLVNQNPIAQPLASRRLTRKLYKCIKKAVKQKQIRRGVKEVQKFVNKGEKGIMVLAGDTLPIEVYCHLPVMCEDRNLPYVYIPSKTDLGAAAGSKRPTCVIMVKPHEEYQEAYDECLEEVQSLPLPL
T1 sequence (Q9NPE3 whole entry partner): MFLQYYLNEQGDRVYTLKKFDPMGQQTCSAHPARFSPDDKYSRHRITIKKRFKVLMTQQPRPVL
T1 sequence (Q9NY12 whole entry partner): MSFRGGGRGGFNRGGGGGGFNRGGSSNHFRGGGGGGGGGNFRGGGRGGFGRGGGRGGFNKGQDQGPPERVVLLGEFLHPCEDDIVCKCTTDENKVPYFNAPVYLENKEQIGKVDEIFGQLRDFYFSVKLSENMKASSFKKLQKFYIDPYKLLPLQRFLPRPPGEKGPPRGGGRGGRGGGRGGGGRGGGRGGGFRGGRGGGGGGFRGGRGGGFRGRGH
T1 sequence (Q9BUR4 whole entry partner): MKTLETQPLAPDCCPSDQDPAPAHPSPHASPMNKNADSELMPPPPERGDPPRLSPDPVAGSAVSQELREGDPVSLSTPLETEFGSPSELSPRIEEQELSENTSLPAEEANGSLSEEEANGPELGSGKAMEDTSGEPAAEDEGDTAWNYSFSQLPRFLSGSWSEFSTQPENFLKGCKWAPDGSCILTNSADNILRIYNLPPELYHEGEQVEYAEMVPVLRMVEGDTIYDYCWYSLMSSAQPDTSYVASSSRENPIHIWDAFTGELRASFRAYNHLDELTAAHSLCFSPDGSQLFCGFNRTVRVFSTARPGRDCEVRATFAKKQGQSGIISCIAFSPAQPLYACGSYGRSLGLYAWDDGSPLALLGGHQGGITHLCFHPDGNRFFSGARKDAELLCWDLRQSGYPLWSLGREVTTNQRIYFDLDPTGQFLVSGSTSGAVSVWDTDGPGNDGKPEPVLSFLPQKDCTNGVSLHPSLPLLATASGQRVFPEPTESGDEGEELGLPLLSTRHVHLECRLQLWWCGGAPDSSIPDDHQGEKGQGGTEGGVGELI
Assay [2] concerns the target T1, HeLa cell telomerase. In words: Semi-quantitative telomerase assay based on the 'stretch PCR' method. The class given is biochemical. The conditions noted are these: for Km: natural dNTP substrate, Lineweaver–Burk plot analyses.
The subject of assay [3] is immortalized human B- and T-cell lines. The following applies: cited from earlier work.
The test system of assay [4] is telomerase from human leukemia cells and HeLa cells. The following applies: cited from earlier work.
In assay [5] the test system is cherry salmon telomerase. Briefly: Primer extension assay. The conditions noted are these: 18-mer (TTAGGG)3 primer, 5 or 20 µM analog. Type of assay: biochemical. The essentials:
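Telomerase was partially purified from immature cherry salmon testis (DEAE-cellulose, 70% ammonium sulfate, dialysis). It extended 2 µM (TTAGGG)3 in Tris–HOAc pH 8.5, KOAc, 1 mM MgCl2, 1 mM DTT and 5 µM [α-32P]dTTP. Either 200 µM dATP with 0/5 µM dGTP plus 0/5/20 µM dGTP-analog, or 200 µM dGTP with 0/5 µM dATP plus 0/5/20 µM dATP-analog. Run 1 h at 25°C, then RNase A/proteinase K, 20% PAGE–7 M urea, phosphorimaging.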

Consider `Nc1nc2c(ncn2[C@@H]2O[C@H](COP(=O)(O)OP(=O)(O)OP(=O)(O)O)[C@@H](O)[C@@H]2O)c(=O)[nH]1` [araGTP, 9-β-D-Arabinofuranosylguanine 5′-triphosphate], for which the Ki in assay [1] was 1200 nM. On to `Cc1cn([C@H]2C[C@H](N=[N+]=[N-])[C@@H](COP(=O)(O)OP(=O)(O)OP(=O)(O)O)O2)c(=O)[nH]c1=O` [AZTTP, 3′-Azido-3′-deoxythymidine 5′-triphosphate], for which, in assay [2], the Ki was found to be 15000 nM. The “inhibitory effects on human telomerase” value in assay [2] (Figure 2B) is on record as “weak”. Further, the inhibition mode entry in assay [2] (Lineweaver–Burk plots, versus the corresponding dNTP) is given as “nearly competitive”.

`Nc1nc2c(ncn2[C@H]2CC[C@@H](CO)O2)c(=O)[nH]1` [ddG, 2′,3′-dideoxyguanosine]: the “telomere DNA shortening” value in assay [3] (10 µM, long-term treatment) was “reproducible progressive telomere DNA shortening”. Besides, the “effects on cell population doubling rates or morphology” value in assay [3] was “did not have observable effects”. As to `Nc1nc2c(ncn2[C@H]2C[C@H](O)[C@@H](COP(=O)(O)OP(=O)(O)OP(=O)(O)O)O2)c(=O)[nH]1` [dGTP], the Km in assay [2] is 8.2 ± 2.1 µM; in assay [4] it was 8 to 12 µM. As for `Nc1ncnc2c1ncn2[C@H]1C[C@H](O)[C@@H](COP(=O)(O)OP(=O)(O)OP(=O)(O)O)O1` [dATP], in assay [2], the Km came to 0.97 ± 0.31 µM. Regarding `Cc1cn([C@H]2C[C@H](O)[C@@H](COP(=O)(O)OP(=O)(O)OP(=O)(O)O)O2)c(=O)[nH]c1=O` [dTTP], the values for the Michaelis constant (Km) in assay [2] and in assay [4] were 7.9 ± 1.8 µM and 8 to 12 µM, respectively. `Nc1nc2c(ncn2[C@H]2CC[C@@H](COP(=O)(O)OP(=O)(O)OP(=O)(O)O)O2)c(=O)[nH]1` [ddGTP]: the “primer extension product with analog instead of dGTP or dATP” value in assay [5] was “distinct 22-mer product”. The Ki in assay [1] is 650 nM.
